Measured values from different studies.
Each line is one published result; the experiments were not run side by side.
Observed: cell growth or viability

Compound	cell line	test	setting	IC50
COc1cccc(Oc2ccccc2NC(=O)CNC(=O)c2cccc3ccccc23)c1	SK-N-BE(2)-C			0.236 µM
COC(=O)CN=c1scc(-c2ccccc2)n1-c1ccc(Cl)cc1	PANC-03-27	MTT	72 h	22.1 µM
N[C@@H](CC(=O)N1CCN(C(c2ccc(F)cc2)c2ccc(F)cc2)CC1)C(=O)N1Cc2ccccc2C1	TF-1	ATP luminescence	48 h	28.8 µM
COc1ccc(C[C]2([Ti+2][C]3(Cc4ccc(OC)cc4)C=CC=C3)C=CC=C2)cc1.[Cl-].[Cl-]	HEK-293T	XTT	24 h	> 200 µM
COc1cc([C@@H]2c3cc4c(cc3[C@@H](O[C@@H]3O[C@@H]5CO[C@@H](C)O[C@H]5[C@H](O)[C@H]3O)[C@H]3COC(=O)[C@H]23)OCO4)cc(OC)c1O	CCD-18Co	MTS	72 h	42.2 µM
O=C(c1cc(O)c(O)c(O)c1)c1cc2ccccc2o1	HEK-293T	ATP luminescence	24 h	1.3 µg/mL
CCN(c1nc(N)c(C(=O)N=C(N)N)nc1Cl)C(C)C	A-431	MTT	3 h	160 µM
O=C(Nc1cccc(CO)c1)c1c[nH]c2ccc(Cl)cc12	SK-N-BE(2)-C	MTT		14 µM
Cc1cc(Nc2ncc(Cl)c(Nc3ccccc3S(=O)(=O)C(C)C)n2)c(OC(C)C)cc1C1CCNCC1	human Myoblast		72 h	1.84 µM
COc1cc([C@@H]2c3cc4c(cc3[C@@H](O[C@@H]3O[C@@H]5CO[C@@H](C)O[C@H]5[C@H](O)[C@H]3O)[C@H]3COC(=O)[C@H]23)OCO4)cc(OC)c1O	CCD-18Co	MTS	48 h	43.7 µM
COC(=O)CN=c1scc(-c2ccccc2)n1-c1ccc(OC)cc1	PANC-03-27	MTT	72 h	11.5 µM
[Cl-].[Cl-].[Ti+4].c1cc[cH-]c1.c1cc[cH-]c1	HEK-293T	XTT	24 h	> 200 µM
COc1cc(Nc2nccc(-c3cnn4nc(OC)ccc34)n2)cc(C(F)(F)F)c1	M-07e	ATP luminescence		0.11 µM
Cc1cnc(NC2CCOCC2)nc1-n1cnc(C(=O)NC(CN)c2cc(F)cc(Cl)c2)c1 (stereo not drawn)	KM-H2	MTS		2.6 µM
O=C1/C(=C/c2cc(O)c(O)c(O)c2)Oc2cccc(O)c21	HEK-293T	ATP luminescence	24 h	> 32 µg/mL
CC[C@@H](C)[C@H](N)C(=O)N1Cc2ccccc2C1	TF-1	ATP luminescence	48 h	> 60 µM
COC(=O)CN=c1scc(-c2ccccc2)n1-c1ccccc1	PANC-03-27	MTT	72 h	72.2 µM
O=C(Nc1ccccc1CO)c1c[nH]c2ccc(Cl)cc12	SK-N-BE(2)-C	MTT		13 µM
C=CCNC1=C2C[C@@H](C)C[C@H](OC)[C@H](O)[C@@H](C)/C=C(\C)[C@H](OC(N)=O)[C@@H](OC)/C=C\C=C(/C)C(=O)NC(=CC1=O)C2=O	A-431	MTT		0.067 µM
O=C(CNC(=O)c1cccc2ccccc12)Nc1ccccc1Oc1ccccc1	SK-N-AS			0.107 µM
O=c1[nH]cc(S(=O)(=O)Nc2cccc(-c3nnc(-c4cccc(Cl)c4)o3)c2)c(=O)[nH]1	NCI-H292	MTT	24 h	3.81 µM
Nc1ccn([C@@H]2O[C@H](CO)[C@@H](O)C2(F)F)c(=O)n1	PANC-03-27	MTT	72 h	0.42 µM
COc1cc2nccc(Oc3ccc(NC(=O)C4(C(=O)Nc5ccc(F)cc5)CC4)cc3)c2cc1OC	human Myoblast		72 h	0.14 µM
CCCCNS(=O)(=O)c1ccc(-c2ccc3oc(C(=O)c4cc(O)c(O)c(O)c4)cc3c2)cc1	HEK-293T	ATP luminescence	24 h	15 µg/mL
Cc1cc(NC(=O)c2cccc3cc(-c4cccc5[nH]nc(N)c45)ccc23)ccc1F	D283	CCK-8	72 h	> 20 µM
COc1cc(N2CCC(N3CCN(C)CC3)CC2)ccc1Nc1ncc(Cl)c(Nc2ccccc2S(=O)(=O)C(C)C)n1	human Myoblast		72 h	0.45 µM
CC(C)C[C@H](NC(=O)[C@H](Cc1ccccc1)NC(=O)c1cnccn1)B(O)O	M-07e	ATP luminescence		0.0053 µM
COc1cccc(Oc2ccccc2NC(=O)[C@H](C)NC(=O)c2cccc3ccccc23)c1	SK-N-AS			1.5 µM
CC(=O)CC(=O)[c-]1cccc1.[Fe+2].c1cc[cH-]c1	PNT2	MTT	96 h	> 100 µM
CC1=CC(C)(C)N(Cc2ccccc2)c2ccc(O)cc21	Huh-7	MTT	72 h	16 µM
